According to PMC2948851 (European journal of pharmacology, 2010):
Marks after values point to notes of the source that are not given here.

Columns and labels:
Type in all cases: cell-based
[1] = biological target: human P2Y12 receptor R256T mutant (Homo sapiens, UniProt Q9H244, R256T); assay: cAMP assay, CHO-K1 cells expressing R256T mutant P2Y12
[2] = biological target: human P2Y12 receptor R256Q/R265W double mutant (Homo sapiens, UniProt Q9H244, R256Q/R265W); assay: cAMP assay, CHO-K1 cells expressing R256Q/R265W double mutant P2Y12
[3] = biological target: human P2Y12 receptor S288P mutant (Homo sapiens, UniProt Q9H244, S288P); assay: cAMP assay, CHO-K1 cells expressing S288P mutant P2Y12
[4] = biological target: human P2Y12 receptor H253S mutant (Homo sapiens, UniProt Q9H244, H253S); assay: cAMP assay, CHO-K1 cells expressing H253S mutant P2Y12
[5] = biological target: human P2Y12 receptor R256Q mutant (Homo sapiens, UniProt Q9H244, R256Q); assay: cAMP assay, CHO-K1 cells expressing R256Q mutant P2Y12
[6] = biological target: human P2Y12 receptor Y109S mutant (Homo sapiens, UniProt Q9H244, Y109S); assay: cAMP assay, CHO-K1 cells expressing Y109S mutant P2Y12
[7] = biological target: human P2Y12 receptor F104S mutant (Homo sapiens, UniProt Q9H244, F104S); assay: cAMP assay, CHO-K1 cells expressing F104S mutant P2Y12
[8] = biological target: human P2Y12 receptor F198P mutant (Homo sapiens, UniProt Q9H244, F198P); assay: cAMP assay, CHO-K1 cells expressing F198P mutant P2Y12
[9] = biological target: human P2Y12 receptor R265W mutant (Homo sapiens, UniProt Q9H244, R265W); assay: cAMP assay, CHO-K1 cells expressing R265W mutant P2Y12
[10] = biological target: human P2Y12 receptor wild-type (Homo sapiens, UniProt Q9H244)
Method in brief: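 CHO-K1 stably expressing N-terminally HA-tagged human P2Y12 (Ham's F-12, 10% FBS, 500 µg/ml hygromycin B); [3H]adenine-labelled overnight, 0.4 mM IBMX 10 min, then 20 µM forskolin with ADP (0.01–10 µM) and/or antagonist (0.001–1 µM, against 10 µM ADP) 5 min, 37°C. TCA stop; [3H]cAMP/([3H]ATP+[3H]cAMP) conversion, normalized to forskolin alone; IC50 calculated; mean ± S.E.M., n=3.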

[11] = CHO-K1, read-out: inhibition of cAMP at 10 μM ADP

Chain of human P2Y12 receptor Y109S mutant (Q9H244 whole entry Y109S): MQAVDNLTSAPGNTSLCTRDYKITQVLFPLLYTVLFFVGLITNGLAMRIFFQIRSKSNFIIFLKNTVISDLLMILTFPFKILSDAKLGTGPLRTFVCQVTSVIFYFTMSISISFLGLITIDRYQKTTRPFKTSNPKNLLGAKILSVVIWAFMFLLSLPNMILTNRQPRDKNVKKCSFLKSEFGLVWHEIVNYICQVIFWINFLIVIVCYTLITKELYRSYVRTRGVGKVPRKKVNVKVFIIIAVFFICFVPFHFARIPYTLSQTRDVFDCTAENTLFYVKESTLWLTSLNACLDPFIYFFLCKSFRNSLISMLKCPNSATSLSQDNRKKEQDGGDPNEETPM
Chain of human P2Y12 receptor F198P mutant (Q9H244 whole entry F198P): as the sequence (Q9H244 whole entry Y109S) above, with S109Y, F198P counted along it
Chain of human P2Y12 receptor R256Q/R265W double mutant (Q9H244 whole entry R256Q/R265W): as the sequence (Q9H244 whole entry Y109S) above, with S109Y, R256Q, R265W counted along it
Chain of human P2Y12 receptor wild-type (Q9H244 whole entry): as the sequence (Q9H244 whole entry Y109S) above, with S109Y counted along it
Chain of human P2Y12 receptor H253S mutant (Q9H244 whole entry H253S): as the sequence (Q9H244 whole entry Y109S) above, with S109Y, H253S counted along it
Chain of human P2Y12 receptor R256Q mutant (Q9H244 whole entry R256Q): as the sequence (Q9H244 whole entry Y109S) above, with S109Y, R256Q counted along it
Chain of human P2Y12 receptor F104S mutant (Q9H244 whole entry F104S): as the sequence (Q9H244 whole entry Y109S) above, with F104S, S109Y counted along it
Chain of human P2Y12 receptor R256T mutant (Q9H244 whole entry R256T): as the sequence (Q9H244 whole entry Y109S) above, with S109Y, R256T counted along it
Chain of human P2Y12 receptor S288P mutant (Q9H244 whole entry S288P): as the sequence (Q9H244 whole entry Y109S) above, with S109Y, S288P counted along it
Chain of human P2Y12 receptor R265W mutant (Q9H244 whole entry R265W): as the sequence (Q9H244 whole entry Y109S) above, with S109Y, R265W counted along it

Nc1ncnc2c1ncn2[C@@H]1O[C@H](COP(=O)(O)OP(=O)(O)O)[C@@H](O)[C@H]1O [ADP, Adenosine diphosphate]
IC50 [1]: 290 ± 50 nM | Max. inhibition by ADP (% of control) ([1]; R256T construct, CHO-K1, 20 μM forskolin, cAMP): 79.53 ± 4.83 (3) % of control | IC50 [2]: 6.46 ± 0.19 µM | Max. inhibition by ADP (% of control) ([2]; R256QR265W construct, CHO-K1, 20 μM forskolin, cAMP): 56.68 ± 6.32 ^a (3) % of control | IC50 [3]: 40 ± 10 nM | Max. inhibition by ADP (% of control) ([3]; S288P construct, CHO-K1, 20 μM forskolin, cAMP): 68.89 ± 6.24 (3) % of control | left shift of ADP concentration curve vs wild-type ([3]; S288P vs wild-type): about 4 fold | IC50 [4]: 350 ± 210 nM | inhibition at 10 µM [4, 11]: ~60% | Max. inhibition by ADP (% of control) ([4]; H253S construct, CHO-K1, 20 μM forskolin, cAMP): 62.21 ± 1.93 (3) % of control | IC50 [5]: 570 ± 30 nM | Max. inhibition by ADP (% of control) ([5]; R256Q construct, CHO-K1, 20 μM forskolin, cAMP): 75.32 ± 6.91 (3) % of control | IC50 [6]: 170 ± 90 nM | inhibition at 10 µM ([6]; CHO-K1, read-out: cAMP inhibition at 10 μM ADP): ~20% | Max. inhibition by ADP (% of control) ([6]; Y109S construct, CHO-K1, 20 μM forskolin, cAMP): 31.96 ± 0.15 ^b (3) % of control | IC50 [7]: 60 ± 10 nM | Max. inhibition by ADP (% of control) ([7]; F104S construct, CHO-K1, 20 μM forskolin, cAMP): 77.7 ± 1.12 (3) % of control | increase of potency of activation by ADP vs wild-type ([7]; F104S vs wild-type): 5 fold | IC50 [8]: 150 ± 50 nM | inhibition at 10 µM ([8]; CHO-K1, read-out: maximal inhibition of cAMP level at 10 μM ADP): ~40% | Max. inhibition by ADP (% of control) ([8]; F198P construct, CHO-K1, 20 μM forskolin, cAMP): 40.37 ± 10.64 ^b(3) % of control | IC50 [9]: 450 ± 210 nM | inhibition at 10 µM [9, 11]: ~60% | Max. inhibition by ADP (% of control) ([9]; R265W construct, CHO-K1, 20 μM forskolin, cAMP): 58.01 ± 3.08 ^a (3) % of control | IC50 [10]: 250 ± 40 nM | inhibition at 10 µM ([10]; CHO-K1, read-out: cAMP inhibition at 10 μM ADP, wild-type, 10 μM ADP): ~85% | Max. inhibition by ADP (% of control) ([10]; Wild-type construct, CHO-K1, 20 μM forskolin, cAMP): 85.37 ± 2.14 (3) % of control

CSCCNc1nc(SCCC(F)(F)F)nc2c1ncn2[C@@H]1O[C@H](COP(=O)(O)OP(=O)(O)C(Cl)(Cl)P(=O)(O)O)[C@@H](O)[C@H]1O [AR-C69931MX]
AR-C69931MX concentration enough to block ADP (10 μM)-induced activation ([1]; R256T, 10 μM ADP): 100 nM | shift of AR-C69931MX concentration curve vs wild-type ([1]; R256T, in the presence of 10 μM ADP): significant left shift | shift of AR-C69931MX concentration curve vs wild-type ([2]; R256QR265W, in the presence of 10 μM ADP): leftward shift | shift of AR-C69931MX concentration curve vs wild-type ([5]; R256Q, in the presence of 10 μM ADP): leftward shift | AR-C69931MX concentration enough to block ADP-induced activation ([9]; R265W, 10 μM ADP): 30 nM | shift of AR-C69931MX concentration curve vs wild-type ([9]; R265W, in the presence of 10 μM ADP, compared to R256Q and R256T): even more leftward shift | antagonism effect of AR-C69931MX at 10 nM ([10]; wild-type, 10 nM AR-C69931MX, 10 μM ADP): did not occur | AR-C69931MX concentration required to completely inhibit 10 μM ADP-induced inhibition of cAMP ([10]; wild-type, 10 μM ADP): 1 µM
